Reference: ChEMBL document CHEMBL3774321, “Systematic diversification of benzylidene heterocycles yields novel inhibitor scaffolds selective for Dyrk1A, Clk1 and CK2” (Eur J Med Chem, 2016)
Blank lines part the entries; values can stand above or below the molecule they belong to. Calls of active or inactive are those of the source. The calls are words filed in the database; no cut-off is given here.

Tests used:
[1] = target: Glycogen synthase kinase-3 beta (Homo sapiens) (UniProt P49841); test: Inhibition of full length recombinant human His-tagged GSK3beta expressed in baculovirus expression system at 5 uM by lantha screen kinase binding assay relative to control
Procedure, shortened: (§1)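 Binding-displacement format: the compound competes with an Alexa Fluor-conjugated tracer for binding to the kinase ATP site, rather than a peptide phosphorylation read-out.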

[2] = target: Mitogen-activated protein kinase 8 (Homo sapiens) (UniProt P45983); test: Inhibition of full length recombinant human His-tagged MAPK8 expressed in baculovirus expression system at 5 uM by lantha screen kinase binding assay relative to control; procedure, shortened: as §1
[3] = target: Dual specificity tyrosine-phosphorylation-regulated kinase 3 (Homo sapiens) (UniProt O43781); test: Inhibition of full length recombinant human GST-tagged DYRK3 expressed in baculovirus expression system at 5 uM by lantha screen kinase binding assay relative to control
[4] = target: Casein kinase I isoform gamma-2 (Homo sapiens) (UniProt P78368); test: Inhibition of full length recombinant human His-tagged CSNK1G2 expressed in baculovirus expression system at 5 uM by lantha screen kinase binding assay relative to control; procedure, shortened: as §1
[5] = target: Myosin light chain kinase, smooth muscle (Homo sapiens) (UniProt Q15746); test: Inhibition of recombinant human GST-tagged MYLK expressed in baculovirus expression system at 5 uM by lantha screen kinase binding assay relative to control; procedure, shortened: as §1
[6] = target: Dual specificity tyrosine-phosphorylation-regulated kinase 4 (Homo sapiens) (UniProt Q9NR20); test: Inhibition of full length recombinant human GST-tagged DYRK4 expressed in baculovirus expression system at 5 uM by lantha screen kinase binding assay relative to control
[7] = target: Proto-oncogene tyrosine-protein kinase ROS (Homo sapiens) (UniProt P08922); test: Inhibition of recombinant human GST-tagged ROS1 expressed in baculovirus expression system at 5 uM by lantha screen kinase binding assay relative to control; procedure, shortened: as §1
[8] = target: Tyrosine-protein kinase ABL1 (Homo sapiens) (UniProt P00519); test: Inhibition of recombinant human His-tagged ABL1 expressed in baculovirus expression system at 5 uM by lantha screen kinase binding assay relative to control; procedure, shortened: as §1
[9] = target: Casein kinase I isoform epsilon (Homo sapiens) (UniProt P49674); test: Inhibition of full length recombinant human His-tagged CSNK1E expressed in baculovirus expression system at 5 uM by lantha screen kinase binding assay relative to control
[10] = target: Mitogen-activated protein kinase kinase kinase 9 (Homo sapiens) (UniProt P80192); test: Inhibition of recombinant human GST-tagged MAP3K9 expressed in baculovirus expression system at 5 uM by lantha screen kinase binding assay relative to control; procedure, shortened: as §1
[11] = target: Dual specificity protein kinase CLK4 (Homo sapiens, UniProt Q9HAZ1); details: 5 uM
[12] = target: Dual specificity protein kinase CLK2 (Homo sapiens) (UniProt P49760); test: Inhibition of recombinant human GST-tagged CLK2 expressed in baculovirus expression system at 1 uM by lantha screen kinase binding assay relative to control; procedure, shortened: as §1
[13] = target: MAP kinase-interacting serine/threonine-protein kinase 1 (Homo sapiens) (UniProt Q9BUB5); test: Inhibition of full length recombinant human N-terminal GST-tagged MKNK1 expressed in insect cells at 1 uM by lantha screen kinase binding assay relative to control; procedure, shortened: as §1
[14] = target: Tyrosine-protein kinase ABL1 (Homo sapiens) (UniProt P00519); test: Inhibition of recombinant human His-tagged ABL1 expressed in baculovirus expression system at 1 uM by lantha screen kinase binding assay relative to control; procedure, shortened: as §1
[15] = target: Mitogen-activated protein kinase 8 (Homo sapiens) (UniProt P45983); test: Inhibition of full length recombinant human His-tagged MAPK8 expressed in baculovirus expression system at 1 uM by lantha screen kinase binding assay relative to control; procedure, shortened: as §1
[16] = target: Cyclin-dependent kinase 5/CDK5 activator 1 (Homo sapiens) (UniProt Q00535+Q15078); test: Inhibition of full length recombinant human GST-tagged, His-tagged CDK5/p25 expressed in baculovirus expression system at 1 uM by lantha screen kinase binding assay
[17] = target: Casein kinase I isoform epsilon (Homo sapiens) (UniProt P49674); test: Inhibition of full length recombinant human His-tagged CSNK1E expressed in baculovirus expression system at 1 uM by lantha screen kinase binding assay relative to control
[18] = target: Dual specificity tyrosine-phosphorylation-regulated kinase 3 (Homo sapiens) (UniProt O43781); test: Inhibition of full length recombinant human GST-tagged DYRK3 expressed in baculovirus expression system at 1 uM by lantha screen kinase binding assay relative to control
[19] = target: Serine/threonine-protein kinase pim-1 (Homo sapiens, UniProt P11309); test: Inhibition of PIM1 (unknown origin)
Procedure, shortened: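 Calculated from means of duplicates differing by less than 7%.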

[20] = target: cAMP-dependent protein kinase catalytic subunit alpha (Homo sapiens) (UniProt P17612); test: Inhibition of recombinant human His-tagged PRKACA expressed in Escherichia coli at 1 uM by lantha screen kinase binding assay relative to control; procedure, shortened: as §1
[21] = target: Dual specificity protein kinase CLK3 (Homo sapiens, UniProt P49761); test: Inhibition of recombinant human GST-tagged CLK3 expressed in baculovirus expression system at 1 uM by lantha screen kinase binding assay relative to control; procedure, shortened: as §1
[22] = target: Casein kinase I isoform delta (Homo sapiens) (UniProt P48730); test: Inhibition of full length recombinant human GST-tagged CSNK1D expressed in baculovirus expression system at 1 uM by lantha screen kinase binding assay relative to control
[23] = target: Mitogen-activated protein kinase kinase kinase 9 (Homo sapiens) (UniProt P80192); test: Inhibition of recombinant human GST-tagged MAP3K9 expressed in baculovirus expression system at 1 uM by lantha screen kinase binding assay relative to control; procedure, shortened: as §1

Chain of Dual specificity tyrosine-phosphorylation-regulated kinase 3 (Homo sapiens) (O43781 whole entry, canonical isoform): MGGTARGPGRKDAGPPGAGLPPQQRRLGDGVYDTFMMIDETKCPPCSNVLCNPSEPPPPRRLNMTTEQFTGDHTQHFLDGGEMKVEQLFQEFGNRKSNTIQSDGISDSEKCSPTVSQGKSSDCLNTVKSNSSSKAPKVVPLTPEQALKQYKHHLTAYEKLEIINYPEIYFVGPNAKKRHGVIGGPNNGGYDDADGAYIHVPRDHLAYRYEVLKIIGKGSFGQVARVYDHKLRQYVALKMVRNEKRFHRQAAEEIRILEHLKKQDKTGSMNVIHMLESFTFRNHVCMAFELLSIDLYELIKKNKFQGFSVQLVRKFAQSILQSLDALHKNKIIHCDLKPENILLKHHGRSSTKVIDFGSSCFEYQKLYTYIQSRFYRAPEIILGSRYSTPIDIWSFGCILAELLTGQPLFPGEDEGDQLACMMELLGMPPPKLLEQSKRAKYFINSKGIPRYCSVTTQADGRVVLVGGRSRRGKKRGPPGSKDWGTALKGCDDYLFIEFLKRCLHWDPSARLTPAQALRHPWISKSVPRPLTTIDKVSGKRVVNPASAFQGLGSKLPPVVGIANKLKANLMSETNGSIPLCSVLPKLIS
Chain of Tyrosine-protein kinase ABL1 (Homo sapiens) (P00519 whole entry, canonical isoform): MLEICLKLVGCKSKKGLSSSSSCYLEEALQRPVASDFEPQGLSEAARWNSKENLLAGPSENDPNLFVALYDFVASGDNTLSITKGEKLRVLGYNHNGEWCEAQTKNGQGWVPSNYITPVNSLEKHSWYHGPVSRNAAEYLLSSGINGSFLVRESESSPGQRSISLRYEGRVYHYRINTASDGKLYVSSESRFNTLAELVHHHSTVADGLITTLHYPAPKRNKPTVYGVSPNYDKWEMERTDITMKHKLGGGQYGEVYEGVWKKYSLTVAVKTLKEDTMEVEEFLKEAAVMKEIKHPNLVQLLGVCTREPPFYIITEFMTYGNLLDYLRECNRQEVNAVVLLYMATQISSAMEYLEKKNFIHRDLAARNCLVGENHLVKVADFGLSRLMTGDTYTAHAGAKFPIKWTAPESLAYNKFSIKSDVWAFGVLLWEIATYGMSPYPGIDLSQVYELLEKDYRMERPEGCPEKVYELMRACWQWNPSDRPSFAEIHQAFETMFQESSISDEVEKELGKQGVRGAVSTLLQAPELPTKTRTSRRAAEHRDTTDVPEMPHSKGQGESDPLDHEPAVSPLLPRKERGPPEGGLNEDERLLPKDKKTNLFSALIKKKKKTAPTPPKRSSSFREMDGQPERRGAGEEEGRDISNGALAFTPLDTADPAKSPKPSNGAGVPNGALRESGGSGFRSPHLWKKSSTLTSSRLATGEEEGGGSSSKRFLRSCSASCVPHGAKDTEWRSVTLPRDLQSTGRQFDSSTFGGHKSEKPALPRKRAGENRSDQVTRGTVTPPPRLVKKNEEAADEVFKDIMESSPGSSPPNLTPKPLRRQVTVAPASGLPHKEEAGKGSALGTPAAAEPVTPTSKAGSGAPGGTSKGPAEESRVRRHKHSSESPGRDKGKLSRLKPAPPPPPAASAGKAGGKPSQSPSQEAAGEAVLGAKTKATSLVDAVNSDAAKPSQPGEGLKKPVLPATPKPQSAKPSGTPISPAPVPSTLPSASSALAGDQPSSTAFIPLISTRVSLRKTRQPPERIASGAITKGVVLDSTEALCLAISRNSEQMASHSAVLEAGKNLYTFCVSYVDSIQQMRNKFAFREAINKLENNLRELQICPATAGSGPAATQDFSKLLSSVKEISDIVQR
Chain of Mitogen-activated protein kinase kinase kinase 9 (Homo sapiens) (P80192 whole entry, looked up): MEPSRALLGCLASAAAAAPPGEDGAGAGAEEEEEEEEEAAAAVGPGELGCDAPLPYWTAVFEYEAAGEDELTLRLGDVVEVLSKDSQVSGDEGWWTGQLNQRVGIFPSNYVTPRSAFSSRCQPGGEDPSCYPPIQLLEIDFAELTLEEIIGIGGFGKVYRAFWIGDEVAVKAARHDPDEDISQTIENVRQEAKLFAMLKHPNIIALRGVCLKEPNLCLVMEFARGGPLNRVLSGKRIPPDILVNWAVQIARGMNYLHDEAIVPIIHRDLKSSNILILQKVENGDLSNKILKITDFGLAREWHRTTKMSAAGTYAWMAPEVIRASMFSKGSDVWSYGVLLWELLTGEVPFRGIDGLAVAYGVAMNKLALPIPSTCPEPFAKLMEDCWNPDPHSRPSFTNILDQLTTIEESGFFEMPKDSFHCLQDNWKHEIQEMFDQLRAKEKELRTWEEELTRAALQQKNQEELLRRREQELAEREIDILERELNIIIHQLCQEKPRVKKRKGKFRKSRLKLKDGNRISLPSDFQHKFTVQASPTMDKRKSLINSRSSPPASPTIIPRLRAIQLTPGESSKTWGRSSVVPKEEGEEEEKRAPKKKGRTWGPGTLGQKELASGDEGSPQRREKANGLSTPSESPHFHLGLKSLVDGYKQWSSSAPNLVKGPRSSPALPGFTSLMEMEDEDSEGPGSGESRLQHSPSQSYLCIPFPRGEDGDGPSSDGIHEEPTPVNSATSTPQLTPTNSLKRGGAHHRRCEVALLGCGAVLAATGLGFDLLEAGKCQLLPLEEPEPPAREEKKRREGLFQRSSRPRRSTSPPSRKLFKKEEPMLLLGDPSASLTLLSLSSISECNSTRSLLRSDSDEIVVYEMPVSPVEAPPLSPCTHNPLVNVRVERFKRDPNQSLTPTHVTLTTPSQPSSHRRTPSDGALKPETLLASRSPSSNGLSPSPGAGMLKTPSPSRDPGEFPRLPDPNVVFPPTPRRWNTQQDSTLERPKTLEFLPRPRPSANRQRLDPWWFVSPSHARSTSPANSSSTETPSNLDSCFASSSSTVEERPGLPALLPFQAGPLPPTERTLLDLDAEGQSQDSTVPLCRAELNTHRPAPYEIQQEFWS
Chain of Mitogen-activated protein kinase 8 (Homo sapiens) (P45983 whole entry): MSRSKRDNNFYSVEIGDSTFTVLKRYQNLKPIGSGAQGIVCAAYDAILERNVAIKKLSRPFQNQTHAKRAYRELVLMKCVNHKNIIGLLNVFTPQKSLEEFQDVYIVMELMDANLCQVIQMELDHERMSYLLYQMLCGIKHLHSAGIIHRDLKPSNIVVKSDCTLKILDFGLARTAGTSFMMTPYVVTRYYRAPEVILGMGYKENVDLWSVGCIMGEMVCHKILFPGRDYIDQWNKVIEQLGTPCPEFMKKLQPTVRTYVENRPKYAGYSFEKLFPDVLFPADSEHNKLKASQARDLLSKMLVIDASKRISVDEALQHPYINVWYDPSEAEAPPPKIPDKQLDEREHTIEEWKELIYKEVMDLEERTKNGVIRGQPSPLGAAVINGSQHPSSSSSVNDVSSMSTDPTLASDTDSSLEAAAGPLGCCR
Chain of Casein kinase I isoform epsilon (Homo sapiens) (P49674 whole entry, looked up, canonical isoform): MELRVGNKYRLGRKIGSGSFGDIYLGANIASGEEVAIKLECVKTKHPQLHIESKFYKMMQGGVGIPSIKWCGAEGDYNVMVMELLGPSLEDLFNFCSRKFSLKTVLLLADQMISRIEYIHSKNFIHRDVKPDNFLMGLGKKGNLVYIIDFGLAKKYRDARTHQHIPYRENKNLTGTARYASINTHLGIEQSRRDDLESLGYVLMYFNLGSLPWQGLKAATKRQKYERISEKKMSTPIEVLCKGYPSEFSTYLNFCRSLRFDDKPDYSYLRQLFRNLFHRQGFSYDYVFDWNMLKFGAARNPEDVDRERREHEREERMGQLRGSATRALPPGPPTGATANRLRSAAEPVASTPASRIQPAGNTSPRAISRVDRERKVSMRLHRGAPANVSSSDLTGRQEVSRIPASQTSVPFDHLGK
Chain of Glycogen synthase kinase-3 beta (Homo sapiens) (P49841 whole entry, looked up): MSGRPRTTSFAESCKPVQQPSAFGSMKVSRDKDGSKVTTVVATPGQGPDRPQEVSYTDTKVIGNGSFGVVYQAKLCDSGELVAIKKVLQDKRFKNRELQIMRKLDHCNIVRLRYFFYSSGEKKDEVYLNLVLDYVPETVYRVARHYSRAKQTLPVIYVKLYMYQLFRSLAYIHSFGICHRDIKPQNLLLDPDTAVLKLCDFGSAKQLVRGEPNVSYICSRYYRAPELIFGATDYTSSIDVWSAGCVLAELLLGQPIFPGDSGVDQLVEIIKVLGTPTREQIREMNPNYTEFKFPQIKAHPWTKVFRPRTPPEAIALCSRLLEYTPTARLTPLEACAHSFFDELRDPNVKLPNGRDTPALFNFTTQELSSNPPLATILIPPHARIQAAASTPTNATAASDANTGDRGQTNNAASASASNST
Chain of Serine/threonine-protein kinase pim-1 (P11309 whole entry): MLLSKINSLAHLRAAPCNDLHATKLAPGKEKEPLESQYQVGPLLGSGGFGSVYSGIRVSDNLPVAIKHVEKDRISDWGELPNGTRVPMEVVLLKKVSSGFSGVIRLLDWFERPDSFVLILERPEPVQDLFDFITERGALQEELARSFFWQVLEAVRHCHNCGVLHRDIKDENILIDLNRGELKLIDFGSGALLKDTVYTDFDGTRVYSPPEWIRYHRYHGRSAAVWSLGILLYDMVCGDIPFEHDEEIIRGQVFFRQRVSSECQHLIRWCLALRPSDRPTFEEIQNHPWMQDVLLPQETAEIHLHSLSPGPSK
Chain of MAP kinase-interacting serine/threonine-protein kinase 1 (Homo sapiens) (Q9BUB5 whole entry, looked up): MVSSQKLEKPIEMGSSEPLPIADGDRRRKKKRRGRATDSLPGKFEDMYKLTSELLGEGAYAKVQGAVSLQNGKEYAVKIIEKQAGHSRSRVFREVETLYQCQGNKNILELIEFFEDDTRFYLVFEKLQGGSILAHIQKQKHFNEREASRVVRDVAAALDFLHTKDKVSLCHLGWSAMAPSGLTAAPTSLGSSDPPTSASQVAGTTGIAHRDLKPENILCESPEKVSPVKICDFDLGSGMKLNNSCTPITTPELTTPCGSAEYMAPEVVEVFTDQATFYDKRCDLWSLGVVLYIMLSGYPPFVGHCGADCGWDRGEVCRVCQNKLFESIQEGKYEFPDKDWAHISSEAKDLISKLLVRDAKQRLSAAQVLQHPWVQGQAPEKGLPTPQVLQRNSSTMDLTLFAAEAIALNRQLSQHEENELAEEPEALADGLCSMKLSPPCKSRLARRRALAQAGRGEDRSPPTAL

inhibition [1]: 8%
inhibition [2]: 14%
inhibition [3]: 7%
inhibition [4]: inactive
inhibition [5]: inactive
inhibition [6]: inactive
inhibition [7]: inactive
inhibition [8]: 6%
inhibition [9]: inactive
inhibition [10]: inactive
inhibition [11]: 98%
SMILES: O=C1NC(=S)S/C1=C\c1ccc2ncsc2c1

inhibition [12]: 80%
inhibition [13]: 44%
inhibition [14]: 14%
inhibition [15]: 7%
inhibition [16]: inactive
inhibition [17]: 1%
inhibition [18]: 84%
IC50 [19]: 103 nM
inhibition [20]: inactive
inhibition [21]: 95%
inhibition [22]: 11%
inhibition [23]: 2%
SMILES: O=C1NC(=S)S/C1=C\c1ccc2ncccc2c1
